Key:
[1] = test system: Human immunodeficiency virus 1; assay: Antiviral activity against HIV-1 SM026 harboring NNTRI 103N and 181C mutant infected in human MT4 cells assessed as inhibition of viral replication relative to HIV-1 3B; type: functional
How it was run: (§1)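 MT-4 cells (3 x 10^4/well) infected with site-directed mutants or recombinant clinical isolates (200 TCID50/well) with drug, cultured 3 to 5 days. Viability read by MTT colorimetric antivirogram assay. IC50 by nonlinear regression; fold change = IC50 for the test isolate / IC50 for wild-type HIV-1 IIIB tested in parallel (mean or median).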

[2] = test system: Human immunodeficiency virus 1; assay: Antiviral activity against HIV-1 subtype B V022809 infected in human MT4 cells assessed as inhibition of viral replication relative to HIV-1 3B; type: functional; how it was run: as §1
[3] = test system: Human immunodeficiency virus 1; assay: Antiviral activity against HIV-1 subtype B V022811 infected in human MT4 cells assessed as inhibition of viral replication relative to HIV-1 3B; type: functional
How it was run: (§2)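 Recombinant clinical HIV-1 isolates (200 TCID50/well) were tested in MT-4 cells (3 x 10^4/well) over 3–5 days, with an MTT viability read-out. IC50 was fitted by nonlinear regression. Fold change is the isolate IC50 divided by the HIV-1IIIB IC50, tested in parallel.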

[4] = test system: Human immunodeficiency virus 1; assay: Antiviral activity against HIV-1 subtype CRF01_AE V022820 infected in human MT4 cells assessed as inhibition of viral replication relative to HIV-1 3B; type: functional; how it was run: as §1
[5] = test system: Human immunodeficiency virus 1; assay: Antiviral activity against HIV-1 subtype CRF02_AG V022808 infected in human MT4 cells assessed as inhibition of viral replication relative to HIV-1 3B; type: functional; how it was run: as §1
[6] = test system: Human immunodeficiency virus 1; assay: Antiviral activity against HIV-1 SM002 harboring NNTRI 181C mutant infected in human MT4 cells assessed as inhibition of viral replication relative to HIV-1 3B; type: functional; how it was run: as §1
[7] = test system: Human immunodeficiency virus 1; assay: Antiviral activity against HIV-1 subtype CRF02_AG V022825 infected in human MT4 cells assessed as inhibition of viral replication relative to HIV-1 3B; type: functional; how it was run: as §1
[8] = test system: Human immunodeficiency virus 1; assay: Antiviral activity against HIV-1 subtype CRF01_AE V029521 infected in human MT4 cells assessed as inhibition of viral replication relative to HIV-1 3B; type: functional; how it was run: as §2
[9] = test system: Human immunodeficiency virus 1; assay: Antiviral activity against HIV-1 subtype B V022810 harboring NNRTI A98S andK101R mutant infected in human MT4 cells assessed as inhibition of viral replication relative to HIV-1 3B; type: functional; how it was run: as §1
[10] = test system: Human immunodeficiency virus 1; assay: Antiviral activity against HIV-1 subtype CRF05_DF V022824 harboring NNRTI V106I mutant infected in human MT4 cells assessed as inhibition of viral replication relative to HIV-1 3B; type: functional; how it was run: as §1
[11] = test system: Human immunodeficiency virus 1; assay: Antiviral activity against HIV-1 subtype CRF05_DF V022823 infected in human MT4 cells assessed as inhibition of viral replication relative to HIV-1 3B; type: functional; how it was run: as §1
[12] = test system: Human immunodeficiency virus 1; assay: Antiviral activity against HIV-1 subtype B V022815 infected in human MT4 cells assessed as inhibition of viral replication relative to HIV-1 3B; type: functional; how it was run: as §2
[13] = test system: Human immunodeficiency virus 1; assay: Antiviral activity against HIV-1 subtype B V022807 infected in human MT4 cells assessed as inhibition of viral replication relative to HIV-1 3B; type: functional; how it was run: as §2
[14] = test system: Human immunodeficiency virus 1; assay: Antiviral activity against HIV-1 subtype H V029523 harboring NNRTI K101Q and V179I mutant infected in human MT4 cells assessed as inhibition of viral replication relative to HIV-1 3B; type: functional; how it was run: as §1
[15] = test system: Human immunodeficiency virus 1; assay: Antiviral activity against HIV-1 subtype B V022812 harboring NNRTI V179I mutant infected in human MT4 cells assessed as inhibition of viral replication relative to HIV-1 3B; type: functional; how it was run: as §1
[16] = test system: Human immunodeficiency virus 1; assay: Antiviral activity against HIV-1 subtype CRF01_AE V022821 infected in human MT4 cells assessed as inhibition of viral replication relative to HIV-1 3B; type: functional; how it was run: as §2
[17] = test system: Human immunodeficiency virus 1; assay: Antiviral activity against HIV-1 subtype C V022831 infected in human MT4 cells assessed as inhibition of viral replication relative to HIV-1 3B; type: functional; how it was run: as §1
[18] = test system: Human immunodeficiency virus 1; assay: Antiviral activity against HIV-1 subtype CRF05_DF V022833 harboring NNRTI V179I mutant infected in human MT4 cells assessed as inhibition of viral replication relative to HIV-1 3B; type: functional; how it was run: as §1
[19] = test system: Human immunodeficiency virus 1; assay: Antiviral activity against HIV-1 SM034 harboring NNTRI 188L mutant infected in human MT4 cells assessed as inhibition of viral replication relative to HIV-1 3B; type: functional; how it was run: as §1
[20] = test system: Human immunodeficiency virus 1; assay: Antiviral activity against HIV-1 SM024 harboring NNTRI 190A mutant infected in human MT4 cells assessed as inhibition of viral replication relative to HIV-1 3B; type: functional; how it was run: as §1
[21] = test system: Human immunodeficiency virus 1; assay: Antiviral activity against HIV-1 SM030 harboring NNTRI 100I mutant infected in human MT4 cells assessed as inhibition of viral replication relative to HIV-1 3B; type: functional; how it was run: as §1
[22] = test system: Human immunodeficiency virus 1; assay: Antiviral activity against HIV-1 subtype CRF01_AE V029525 infected in human MT4 cells assessed as inhibition of viral replication relative to HIV-1 3B; type: functional; how it was run: as §2
[23] = test system: Human immunodeficiency virus 1; assay: Antiviral activity against HIV-1 SM007 harboring NNTRI 103N mutant infected in human MT4 cells assessed as inhibition of viral replication relative to HIV-1 3B; type: functional; how it was run: as §1
[24] = test system: Human immunodeficiency virus 1; assay: Antiviral activity against HIV-1 subtype O V029524 harboring NNRTI A98G, V179E and Y181C mutant infected in human MT4 cells assessed as inhibition of viral replication relative to HIV-1 3B; type: functional; how it was run: as §1
[25] = test system: Human immunodeficiency virus 1; assay: Antiviral activity against HIV-1 subtype C V022816 infected in human MT4 cells assessed as inhibition of viral replication relative to HIV-1 3B; type: functional; how it was run: as §2
[26] = test system: Human immunodeficiency virus 1; assay: Antiviral activity against HIV-1 SM012 harboring NNTRI 108I mutant infected in human MT4 cells assessed as inhibition of viral replication relative to HIV-1 3B; type: functional; how it was run: as §1
[27] = test system: Human immunodeficiency virus 1; assay: Antiviral activity against HIV-1 subtype CRF02_AG V022826 infected in human MT4 cells assessed as inhibition of viral replication relative to HIV-1 3B; type: functional; how it was run: as §1
[28] = test system: Human immunodeficiency virus 1; assay: Antiviral activity against HIV-1 subtype B V022814 infected in human MT4 cells assessed as inhibition of viral replication relative to HIV-1 3B; type: functional; how it was run: as §1
[29] = test system: Human immunodeficiency virus 1; assay: Antiviral activity against HIV-1 subtype D V022818 infected in human MT4 cells assessed as inhibition of viral replication relative to HIV-1 3B; type: functional; how it was run: as §1
[30] = test system: Human immunodeficiency virus 1; assay: Antiviral activity against HIV-1 SM051 harboring NNTRI 100I and 103N mutant infected in human MT4 cells assessed as inhibition of viral replication relative to HIV-1 3B; type: functional; how it was run: as §1
[31] = test system: Human immunodeficiency virus 1; assay: Antiviral activity against HIV-1 subtype F V029522 infected in human MT4 cells assessed as inhibition of viral replication relative to HIV-1 3B; type: functional; how it was run: as §1
[32] = test system: Human immunodeficiency virus 1; assay: Antiviral activity against HIV-1 subtype C V022829 infected in human MT4 cells assessed as inhibition of viral replication relative to HIV-1 3B; type: functional; how it was run: as §1
[33] = test system: Human immunodeficiency virus 1; assay: Antiviral activity against HIV-1 subtype CRF01_AE V022822 infected in human MT4 cells assessed as inhibition of viral replication relative to HIV-1 3B; type: functional; how it was run: as §1
[34] = test system: Human immunodeficiency virus 1; assay: Antiviral activity against HIV-1 subtype D V022832 infected in human MT4 cells assessed as inhibition of viral replication relative to HIV-1 3B; type: functional; how it was run: as §1
[35] = test system: Human immunodeficiency virus 1; assay: Antiviral activity against HIV-1 subtype D V022819 infected in human MT4 cells assessed as inhibition of viral replication relative to HIV-1 3B; type: functional; how it was run: as §1
[36] = test system: Human immunodeficiency virus 1; assay: Antiviral activity against HIV-1 subtype H V022827 harboring NNRTI V179I mutant infected in human MT4 cells assessed as inhibition of viral replication relative to HIV-1 3B; type: functional; how it was run: as §1
[37] = test system: Human immunodeficiency virus 1; assay: Antiviral activity against HIV-1 subtype B V022813 infected in human MT4 cells assessed as inhibition of viral replication relative to HIV-1 3B; type: functional; how it was run: as §1
[38] = test system: Human immunodeficiency virus 1; assay: Antiviral activity against HIV-1 SM052 harboring NNTRI 101E and 103N mutant infected in human MT4 cells assessed as inhibition of viral replication relative to HIV-1 3B; type: functional; how it was run: as §1
[39] = test system: Human immunodeficiency virus 1; assay: Antiviral activity against HIV-1 SM058 harboring NNTRI 227L and 106A mutant infected in human MT4 cells assessed as inhibition of viral replication relative to HIV-1 3B; type: functional; how it was run: as §1
[40] = test system: Human immunodeficiency virus 1; assay: Antiviral activity against HIV-1 subtype CRF02_AG V022830 infected in human MT4 cells assessed as inhibition of viral replication relative to HIV-1 3B; type: functional; how it was run: as §1
[41] = test system: Human immunodeficiency virus 1; assay: Antiviral activity against HIV-1 subtype H V022828 harboring NNRTI K101Q and V179I mutant infected in human MT4 cells assessed as inhibition of viral replication relative to HIV-1 3B; type: functional; how it was run: as §1
[42] = Toxicity against human cervical tissue explants after 2 hrs by MTT assay
How it was run: (§3)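 Ectocervical tissue explants, uninfected, exposed to drug for 2 or 24 h at 37°C. Viability by MTT dye reduction per milligram tissue, read right after exposure or after overnight culture following the 2-h exposure, as percent of unexposed controls. Four donors, each condition in triplicate; CC50 by nonlinear regression.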

[43] = Toxicity against human cervical tissue explants after 24 hrs by MTT assay; how it was run: as §3

## Cc1ccnc2c1NC(=O)c1cccnc1N2C1CC1 [NEVIRAPINE]
[1]
  Ratio IC50: 222
[2]
  Ratio IC50: 5
[3]
  Ratio IC50: 3.4
[4]
  Ratio IC50: 1.3
[5]
  Ratio IC50: 0.8
[6]
  Ratio IC50: 222
[7]
  Ratio IC50: 0.7
[8]
  Ratio IC50: 1.4
[9]
  Ratio IC50: 1.7
[10]
  Ratio IC50: 3.1
[11]
  Ratio IC50: 0.9
[12]
  Ratio IC50: 1
[13]
  Ratio IC50: 3.4
[14]
  Ratio IC50: 1.4
[15]
  Ratio IC50: 0.8
[16]
  Ratio IC50: 1.2
[17]
  Ratio IC50: 0.9
[18]
  Ratio IC50: 1.7
[19]
  Ratio IC50: 222
[20]
  Ratio IC50: 96
[21]
  Ratio IC50: 5
[22]
  Ratio IC50: 7
[23]
  Ratio IC50: 22
[24]
  Ratio IC50: 89
[25]
  Ratio IC50: 3.8
[26]
  Ratio IC50: 1
[27]
  Ratio IC50: 0.4
[28]
  Ratio IC50: 2.4
[29]
  Ratio IC50: 0.5
[30]
  Ratio IC50: 22
[31]
  Ratio IC50: 2.1
[32]
  Ratio IC50: 0.6
[33]
  Ratio IC50: 0.8
[34]
  Ratio IC50: 0.9
[35]
  Ratio IC50: 1
[36]
  Ratio IC50: 0.4
[37]
  Ratio IC50: 1
[38]
  Ratio IC50: 22
[39]
  Ratio IC50: 22
[40]
  Ratio IC50: 1.3
[41]
  Ratio IC50: 1.1

## CCCCCCCCCc1ccc(OCCOCCOCCOCCOCCOCCOCCOCCOCCO)cc1 [NONOXYNOL 9]
[42]
  CC50: 0.07%
[43]
  CC50: 0.003%
